Experimental data from different studies.
Lines come from different studies, so protocols differ. Values after ≈ are worked out from the molar mass of the structure shown.

`CC1CCC(C(C)C)C(OC2=C(Cl)C(=O)c3ccccc3C2=O)C1` (stereo not shown) gave an MIC of 12 µg/mL (≈ 34.6 µM) (Alternaria alternata; microbial growth, broth dilution).
`CN1CCN(c2ncc(-c3ccc4nncc(Nc5cnccn5)c4c3)cn2)CC1` gave an EC50 of greater than 10000 nM (Trypanosoma cruzi; parasite growth; C2C12; intracellular, amastigote).
For `O=C(Cn1ccnc1[N+](=O)[O-])NCc1ccccc1`, the IC50 was 0.71 µg/mL (Trypanosoma cruzi; parasite growth; LLC-MK2; 48 h, intracellular, amastigote).
With `CC1(C)S[C@@H]2[C@H](NC(=O)[C@H](N)c3ccccc3)C(=O)N2[C@H]1C(=O)O` the MIC was greater than 200 µg/mL (Staphylococcus haemolyticus; microbial growth; clinical isolate).
`OC(Cn1cncn1)(Cn1cncn1)c1ccc(F)cc1F` has an MIC of 10 µg/mL (≈ 32.7 µM) (Alternaria alternata; microbial growth, broth dilution).
For `CN[C@H](CC(C)C)C(=O)N[C@H]1C(=O)N[C@@H](CC(N)=O)C(=O)N[C@H]2C(=O)N[C@H]3C(=O)N[C@H](C(=O)N[C@H](C(=O)O)c4cc(O)cc(O)c4-c4cc3ccc4O)[C@H](O)c3ccc(c(Cl)c3)Oc3cc2cc(c3O[C@@H]2O[C@H](CO)[C@@H](O)[C@H](O)[C@H]2O[C@H]2C[C@](C)(N)[C@H](O)[C@H](C)O2)Oc2ccc(cc2Cl)[C@H]1O`, the MIC was 0.78 µg/mL (≈ 0.538 µM) (Staphylococcus haemolyticus; microbial growth; clinical isolate).
`COc1ccc(Nc2cnnc3cc(-c4ccc(N5CCN(C)CC5)cc4)ccc23)nc1` has an EC50 of 2100 nM (Trypanosoma cruzi; parasite growth; C2C12; intracellular, amastigote).
The IC50 of `COC(=O)N[C@H](C(=O)N1CC2(CC2)C[C@H]1c1nc(-c2ccc3c(c2)C(F)(F)c2cc(-c4ccc5[nH]c([C@@H]6[C@H]7CC[C@H](C7)N6C(=O)[C@@H](NC(=O)OC)C(C)C)nc5c4)ccc2-3)c[nH]1)C(C)C` is reported as 60 nM (Trypanosoma cruzi; parasite growth; Vero, TULAHUEN; 72 h, intracellular, amastigote).
With `CN1CCN(c2ncc(-c3ccc4nncc(Nc5ncccn5)c4c3)cn2)CC1` the EC50 was greater than 10000 nM (Trypanosoma cruzi; parasite growth; C2C12; intracellular, amastigote).
`CC[C@@H]1/C=C(\C)C[C@H](C)C[C@H](OC)[C@H]2O[C@@](O)(C(=O)C(=O)N3CCCC[C@H]3C(=O)O[C@H](/C(C)=C/[C@@H]3CC[C@H](Cl)[C@H](OC)C3)[C@H](C)[C@@H](O)CC1=O)[C@H](C)C[C@@H]2OC` has an IC50 of 2130 nM (Trypanosoma cruzi; parasite growth; Vero, TULAHUEN; 72 h, intracellular, amastigote).
